{"source": "ChEMBL document CHEMBL4689842", "about": "“EUbOPEN Chemogenomics Library wave 1” (2021)", "tested_on": "HEK-293T", "assay": "Multiplex assay against HEK293T;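 on Population Tubulin-Different-Phenotype (%): share of the cells with healthy nuclei that show this phenotype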", "assay_type": "toxicity, cell-based", "settings": "human", "in_short": "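Imaging took place on a CQ1 microscope at 37°C and 5% CO2 once compound had been added to live cells stained at seeding with Hoechst33342, BioTracker Green Microtubule Cytoskeleton Dye, MitoTracker Red and Annexin V Alexa Fluor 680. CellPathfinder machine-learning gating classed cells as Hoechst high-intensity objects or normal cells, classed normal cells as having healthy, pyknosed or fragmented nuclei, and classed pyknosed cells as mitotic or apoptotic. Tubulin, mitochondrial-mass and membrane-permeability phenotypes are per cents of the healthy-nucleus cells.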", "key": {"[1]": {"settings": "12 h, 1 µM, compound concentration 1 uM, replicate 1"}, "[2]": {"settings": "12 h, 1 µM, compound concentration 1 uM, replicate 2"}, "[3]": {"settings": "12 h, 10 µM, compound concentration 10 uM, replicate 1"}, "[4]": {"settings": "12 h, 10 µM, compound concentration 10 uM, replicate 2"}, "[5]": {"settings": "24 h, 1 µM, compound concentration 1 uM, replicate 1"}, "[6]": {"settings": "24 h, 1 µM, compound concentration 1 uM, replicate 2"}, "[7]": {"settings": "24 h, 10 µM, compound concentration 10 uM, replicate 1"}, "[8]": {"settings": "24 h, 10 µM, compound concentration 10 uM, replicate 2"}}, "note": "Where “and” joins values, the source holds several entries; their conditions need not be identical. Equal values may be shown once.", "data": [{"smiles": "CNCc1ccc(-c2cc(-c3nc(-c4ccc(S(=O)(=O)C(C)C)cc4)cnc3N)on2)cc1", "note": "[BERZOSERTIB]", "values": [{"measurement": "Population Apoptotic (%)", "setting": "[1]", "result": "44% and 25%"}, {"measurement": "Population Fragmented Nuclei (%)", "setting": "[1]", "result": "94% and 79%"}, {"measurement": "Population Hoechst High Intensity Objects (%)", "setting": "[1]", "result": "36% and 50%"}, {"measurement": "Population Membrane Permeable-Phenotype (%)", "setting": "[1]", "result": "31% and 34%"}, {"measurement": "Population Mitochondria Different-Phenotype (%)", "setting": "[1]", "result": 9, "unit": "%"}, {"measurement": "Population Mitotic Cells (%)", "setting": "[1]", "result": "55% and 75%"}, {"measurement": "Population Normal (%)", "setting": "[1]", "result": "63% and 49%"}, {"measurement": "Population Tubulin-Different-Phenotype (%)", "setting": "[1]", "result": 13, "unit": "%"}, {"measurement": "Total Cell Count", "setting": "[1]", "result": "865 and 596"}, {"measurement": "Population Apoptotic (%)", "setting": "[2]", "result": "14% and 11%"}, {"measurement": "Population Fragmented Nuclei (%)", "setting": "[2]", "result": 66, "unit": "%"}, {"measurement": "Population Hoechst High Intensity Objects (%)", "setting": "[2]", "result": "28% and 80%"}, {"measurement": "Population Mitochondria Different-Phenotype (%)", "setting": "[2]", "result": "0% and 16%"}, {"measurement": "Population Mitotic Cells (%)", "setting": "[2]", "result": "85% and 88%"}, {"measurement": "Population Tubulin-Different-Phenotype (%)", "setting": "[2]", "result": "50% and 60%"}, {"measurement": "Total Cell Count", "setting": "[2]", "result": "1257 and 695"}, {"measurement": "Population Apoptotic (%)", "setting": "[3]", "result": "37% and 15%"}, {"measurement": "Population Fragmented Nuclei (%)", "setting": "[3]", "result": "82% and 86%"}, {"measurement": "Population Healthy Nuclei (%)", "setting": "[3]", "result": "12% and 7%"}, {"measurement": "Population Hoechst High Intensity Objects (%)", "setting": "[3]", "result": "48% and 47%"}, {"measurement": "Population Membrane Permeable-Phenotype (%)", "setting": "[3]", "result": "46% and 29%"}, {"measurement": "Population Mitochondria Different-Phenotype (%)", "setting": "[3]", "result": "6% and 7%"}, {"measurement": "Population Mitotic Cells (%)", "setting": "[3]", "result": "62% and 85%"}, {"measurement": "Population Normal (%)", "setting": "[3]", "result": "51% and 52%"}, {"measurement": "Population Pyknosed Nuclei (%)", "setting": "[3]", "result": 5, "unit": "%"}, {"measurement": "Population Tubulin-Different-Phenotype (%)", "setting": "[3]", "result": "18% and 11%"}, {"measurement": "Total Cell Count", "setting": "[3]", "result": "918 and 667"}, {"measurement": "Population Fragmented Nuclei (%)", "setting": "[4]", "result": "95% and 56%"}, {"measurement": "Population Hoechst High Intensity Objects (%)", "setting": "[4]", "result": "34% and 86%"}, {"measurement": "Population Mitochondria Different-Phenotype (%)", "setting": "[4]", "result": "5% and 9%"}, {"measurement": "Population Mitotic Cells (%)", "setting": "[4]", "result": "68% and 92%"}, {"measurement": "Population Tubulin-Different-Phenotype (%)", "setting": "[4]", "result": "82% and 59%"}, {"measurement": "Total Cell Count", "setting": "[4]", "result": "1271 and 770"}, {"measurement": "Population Apoptotic (%)", "setting": "[5]", "result": "43% and 15%"}, {"measurement": "Population Fragmented Nuclei (%)", "setting": "[5]", "result": "91% and 64%"}, {"measurement": "Population Hoechst High Intensity Objects (%)", "setting": "[5]", "result": "39% and 65%"}, {"measurement": "Population Membrane Permeable-Phenotype (%)", "setting": "[5]", "result": "50% and 21%"}, {"measurement": "Population Mitochondria Different-Phenotype (%)", "setting": "[5]", "result": "7% and 13%"}, {"measurement": "Population Mitotic Cells (%)", "setting": "[5]", "result": "56% and 84%"}, {"measurement": "Population Normal (%)", "setting": "[5]", "result": "60% and 34%"}, {"measurement": "Population Pyknosed Nuclei (%)", "setting": "[5]", "result": "3% and 9%"}, {"measurement": "Population Tubulin-Different-Phenotype (%)", "setting": "[5]", "result": "30% and 11%"}, {"measurement": "Total Cell Count", "setting": "[5]", "result": "826 and 568"}, {"measurement": "Population Hoechst High Intensity Objects (%)", "setting": "[6]", "result": "33% and 85%"}, {"measurement": "Population Membrane Permeable-Phenotype (%)", "setting": "[6]", "result": "33% and 60%"}, {"measurement": "Population Mitochondria Different-Phenotype (%)", "setting": "[6]", "result": "4% and 6%"}, {"measurement": "Population Mitotic Cells (%)", "setting": "[6]", "result": "87% and 97%"}, {"measurement": "Population Pyknosed Nuclei (%)", "setting": "[6]", "result": 30, "unit": "%"}, {"measurement": "Population Tubulin-Different-Phenotype (%)", "setting": "[6]", "result": "71% and 81%"}, {"measurement": "Total Cell Count", "setting": "[6]", "result": "1330 and 870"}, {"measurement": "Population Fragmented Nuclei (%)", "setting": "[7]", "result": "65% and 58%"}, {"measurement": "Population Healthy Nuclei (%)", "setting": "[7]", "result": "16% and 26%"}, {"measurement": "Population Hoechst High Intensity Objects (%)", "setting": "[7]", "result": "46% and 73%"}, {"measurement": "Population Membrane Permeable-Phenotype (%)", "setting": "[7]", "result": "36% and 31%"}, {"measurement": "Population Mitotic Cells (%)", "setting": "[7]", "result": "40% and 88%"}, {"measurement": "Population Normal (%)", "setting": "[7]", "result": "53% and 26%"}, {"measurement": "Population Pyknosed Nuclei (%)", "setting": "[7]", "result": "17% and 14%"}, {"measurement": "Population Tubulin-Different-Phenotype (%)", "setting": "[7]", "result": "36% and 27%"}, {"measurement": "Total Cell Count", "setting": "[7]", "result": "767 and 657"}, {"measurement": "Population Apoptotic (%)", "setting": "[8]", "result": "23% and 0%"}, {"measurement": "Population Hoechst High Intensity Objects (%)", "setting": "[8]", "result": "36% and 86%"}, {"measurement": "Population Membrane Permeable-Phenotype (%)", "setting": "[8]", "result": "21% and 56%"}, {"measurement": "Population Mitochondria Different-Phenotype (%)", "setting": "[8]", "result": 14, "unit": "%"}, {"measurement": "Population Mitotic Cells (%)", "setting": "[8]", "result": "76% and 100%"}, {"measurement": "Population Tubulin-Different-Phenotype (%)", "setting": "[8]", "result": "78% and 76%"}, {"measurement": "Total Cell Count", "setting": "[8]", "result": "1281 and 924"}]}]}
